The values below come from ChEMBL document CHEMBL3217593, “A Bivalent Ligand Targeting the Putative Mu Opioid Receptor and Chemokine Receptor CCR5 Heterodimers: Binding Affinity versus Functional Activities” (Medchemcomm, 2013).

The structures appear in SMILES notation. Active and inactive are the calls of the source. No cut-off for these calls is given here.

In series [1] the target is T1, C-C chemokine receptor type 5 (Homo sapiens, UniProt P51681). As to the kind of experiment: Antagonist activity at CCR5 in Gqi5 transfected human MOLT4 cells assessed as inhibition of RANTES-stimulated Ca2+ influx preincubated for 15 mins followed by […]. Type of series: functional, cell-based, MOLT-4. In a few lines: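 CCR5-MOLT-4 cells transfected with chimeric […]. Inhibition of RANTES-stimulated Ca2+ flux was measured. IC50 is the mean ± S.E.M. of three independent experiments.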
Target sequence in this assay (P51681 whole entry): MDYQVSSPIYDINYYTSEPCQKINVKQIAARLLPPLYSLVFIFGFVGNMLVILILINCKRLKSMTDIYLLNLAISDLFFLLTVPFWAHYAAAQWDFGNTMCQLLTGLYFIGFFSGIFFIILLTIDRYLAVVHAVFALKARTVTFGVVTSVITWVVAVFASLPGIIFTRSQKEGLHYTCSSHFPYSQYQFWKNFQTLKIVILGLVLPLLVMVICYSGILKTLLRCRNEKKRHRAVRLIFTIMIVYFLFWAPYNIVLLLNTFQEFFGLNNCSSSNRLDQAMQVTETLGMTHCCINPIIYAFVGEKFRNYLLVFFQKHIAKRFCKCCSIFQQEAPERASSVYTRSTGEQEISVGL

The target in series [2] is C-C chemokine receptor type 5 (Macaca mulatta, UniProt P61813). Nature of the series: Displacement of [125I]-MIP-1alpha from CCR5 in rhesus monkey Chem-1 cell membranes after 120 mins by liquid scintillation counting analysis. In general terms: Loss of bound radioactivity is the signal in a displacement assay; it reports binding, not function.
Series [3] has as its target T2, Mu-type opioid receptor (Homo sapiens, UniProt P35372). Nature of the series: Agonist activity at human mu opioid receptor expressed in Gqi5 transfected CHO cells after 15 mins. Type of series: cell-based. In a few lines:
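hMOR-expressing CHO cells transfected with chimeric […] were tested for direct Ca2+ mobilization (agonist mode).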

Series [4] concerns the target T1, C-C chemokine receptor type 5. As to the kind of experiment: Agonist activity at CCR5 in Gqi5 transfected human MOLT4 cells after 15 mins. Conditions: MOLT-4. Type of series: cell-based. Summed up: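 Ca2+ mobilization, agonist mode, in CCR5-MOLT-4 cells transfected with chimeric […]. Intracellular Ca2+ flux was read directly, with no agonist challenge.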
Target sequence in this assay (P51681 whole entry, looked up): as the sequence (P51681 whole entry) above
A short description of series [5]: Cytotoxicity against human astrocytes assessed as cell viability at 100 nM by AOPI staining-based fluorescence assay. To be noted: astrocyte, 0.1 µM. In a few lines: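 Astroglial cell viability after exposure at 100 nM, assessed by dual green/red fluorescence labeling with AOPI.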
Series [6] deals with T2, Mu-type opioid receptor. As to the kind of experiment: Antagonist activity at human mu opioid receptor expressed in Gqi5 transfected CHO cells assessed as inhibition of DAMGO-stimulated Ca2+ influx preincubated for 15 mins followed by DAMGO challenge. Type of series: functional, cell-based. Summed up: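 hMOR-CHO cells transfected with chimeric […]. Inhibition of DAMGO-stimulated Ca2+ flux was measured. IC50 is the mean ± S.E.M. of three independent experiments.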

Series [7] deals with T2, Mu-type opioid receptor. As to the kind of experiment: Displacement of [3H]-naloxone from human mu opioid receptor expressed in CHO cells after 1 hr. Type of series: cell-based. Summed up:
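Competitive binding in hMOR-expressing CHO cells with [3H]naloxone as radioligand. Ki is the mean ± S.E.M. of three independent experiments.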

The species named for the next series is Homo sapiens. As to the kind of experiment: Binding affinity to CCR5/MOR in human astrocytes assessed as inhibition of R5 HIV-1 SF162 infection by measuring Tat protein expression at 1.5 uM preincubated for 30 to 60 mins followed by viral infection measured after 18 hrs by luciferase reporter gene assay. Format: cell-based. Summed up: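 Human astrocytes infected with R5 HIV-1 SF162. Infectivity was read as relative Tat protein expression by luciferase-based assay at 18 h post-infection. Tested at 1.5 μM after an initial dose-response study. Values are from three independent experiments, compared against uninfected and infected controls.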
A general note: In a reporter assay the amount or activity of a reporter protein is the signal.

For series [8], the target named is CCR5/mu opioid receptor complex (Homo sapiens) (UniProt P51681+P35372). Conditions: 100 nM.
Sequence of CCR5/mu opioid receptor complex (Homo sapiens) (P35372 whole entry, looked up): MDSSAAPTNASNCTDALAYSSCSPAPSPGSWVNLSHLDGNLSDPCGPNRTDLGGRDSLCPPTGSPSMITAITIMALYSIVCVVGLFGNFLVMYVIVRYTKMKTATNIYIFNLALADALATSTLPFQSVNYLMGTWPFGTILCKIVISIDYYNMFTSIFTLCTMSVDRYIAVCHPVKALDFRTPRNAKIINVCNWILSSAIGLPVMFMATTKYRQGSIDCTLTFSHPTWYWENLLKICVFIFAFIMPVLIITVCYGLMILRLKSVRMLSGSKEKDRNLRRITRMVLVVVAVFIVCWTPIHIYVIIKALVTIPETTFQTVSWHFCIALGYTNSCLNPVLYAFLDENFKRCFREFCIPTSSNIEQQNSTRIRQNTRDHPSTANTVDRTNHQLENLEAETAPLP
Sequence of CCR5/mu opioid receptor complex (Homo sapiens) (P51681 whole entry, looked up): as the sequence (P51681 whole entry) above

T2 sequence (P35372 whole entry): as the sequence (P35372 whole entry, looked up) above

For `Cc1nnc(C(C)C)n1C1CC2CCC(C1)N2CC[C@H](NC(=O)C1CCC(F)(F)CC1)c1ccc(N)cc1` (some centres undefined), in series [1], the IC50 (as a rule, the midpoint of a concentration-inhibition curve) was determined as 14.2 nM. Also, the Ki (as a rule, a dissociation constant, usually derived from enzyme kinetics or from competition with a known ligand) in series [2] was 15.3 nM. As to `Cc1nnc(C(C)C)n1C1CC2CCC(C1)N2CC[C@H](NC(=O)C1CCC(F)(F)CC1)c1ccc(NC(=O)OC(C)(C)C)cc1` (some centres undefined), the IC50 in series [1] turned out to be 1570 nM. In the case of `CNC(=O)COCC(=O)Nc1ccc([C@H](CCN2C3CCC2CC(n2c(C)nnc2C(C)C)C3)NC(=O)C2CCC(F)(F)CC2)cc1` (some centres undefined), the IC50 in series [1] was 7910 nM. Regarding `Cc1nnc(C(C)C)n1C1CC2CCC(C1)N2CC[C@H](NC(=O)C1CCC(F)(F)CC1)c1ccc(NC(=O)COCC(=O)NCCCCCCCNC(=O)COCC(=O)N[C@@H]2CC[C@@]3(O)[C@H]4Cc5ccc(O)c6c5[C@@]3(CCN4CC3CC3)[C@H]2O6)cc1` (some centres undefined), the result (at Mu-type opioid receptor [3]; in series [4]) was inactive. Moreover, the Activity result in series [5] is recorded as “Non-toxic”. With `CNC(=O)COCC(=O)NCCCCCCCNC(=O)COCC(=O)N[C@@H]1CC[C@@]2(O)[C@H]3Cc4ccc(O)c5c4[C@@]2(CCN3CC2CC2)[C@H]1O5`, the outcome at Mu-type opioid receptor [3] was inactive. On Mu-type opioid receptor [6], the IC50 worked out at 37.8 nM. Besides, the Ki on Mu-type opioid receptor [7] was 9.2 nM. Consider `O=C1CC[C@@]2(O)[C@H]3Cc4ccc(O)c5c4[C@@]2(CCN3CC2CC2)[C@H]1O5`, for which, in the series filed under Homo sapiens, the inhibition entry is “inactive”. Regarding `CNC(=O)COCC(=O)NCCCCCCCNC(=O)COCC(=O)Nc1ccc([C@H](CCN2C3CCC2CC(n2c(C)nnc2C(C)C)C3)NC(=O)C2CCC(F)(F)CC2)cc1` (some centres undefined), the IC50 in series [1] turned out to be 622 nM. This compound also yielded a Ki in series [2] of 151 nM. For the compound `Cc1nnc(C(C)C)n1[C@H]1C[C@H]2CC[C@@H](C1)N2CC[C@H](NC(=O)C1CCC(F)(F)CC1)c1ccccc1`, the inhibition result in series [8] is “Active”.
